Assay [1] addresses Protein-tyrosine kinase 6 (Homo sapiens) (UniProt Q13882). As to the kind of experiment: Inhibition of full-length recombinant human BRK at 10 uM using poly(Glu, Tyr) 4:1 as substrate measured after 40 mins in presence of [gamma33P]ATP by scintillation counting method. Put shortly:
(§1)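 Kinase panel of 422 kinases screened by Eurofins KinaseProfiler at a single test-compound concentration of 10 µM.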

In assay [2] the target is Serine/threonine-protein kinase 32B (Homo sapiens) (UniProt Q9NY57). As to the kind of experiment: Inhibition of recombinant full-length human STK32B at 10 uM using casein as substrate measured after 120 mins in presence of [gamma33P]ATP by scintillation counting method.
The target in assay [3] is Calcium/calmodulin-dependent protein kinase type II subunit delta (Homo sapiens) (UniProt Q13557). As to the kind of experiment: Inhibition of recombinant full-length human CaMK2delta at 10 uM using calmodulin as substrate measured after 40 mins in presence of [gamma33P]ATP by scintillation counting method.
Chain of Calcium/calmodulin-dependent protein kinase type II subunit delta (Homo sapiens) (Q13557 whole entry, the tested form may be a part, canonical isoform): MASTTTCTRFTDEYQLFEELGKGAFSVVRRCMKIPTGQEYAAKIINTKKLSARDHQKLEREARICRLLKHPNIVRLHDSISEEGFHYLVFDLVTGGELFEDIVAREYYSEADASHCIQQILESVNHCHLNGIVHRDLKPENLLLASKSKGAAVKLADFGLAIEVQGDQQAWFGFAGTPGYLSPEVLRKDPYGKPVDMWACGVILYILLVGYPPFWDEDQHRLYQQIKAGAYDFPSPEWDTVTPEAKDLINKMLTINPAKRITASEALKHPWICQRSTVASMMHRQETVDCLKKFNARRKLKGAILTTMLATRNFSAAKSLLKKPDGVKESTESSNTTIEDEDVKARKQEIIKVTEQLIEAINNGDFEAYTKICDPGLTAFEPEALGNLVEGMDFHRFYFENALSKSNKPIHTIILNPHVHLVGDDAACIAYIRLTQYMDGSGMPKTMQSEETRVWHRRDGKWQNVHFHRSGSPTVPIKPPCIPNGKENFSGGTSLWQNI
For assay [4], the target named is Bromodomain-containing protein 4 (Homo sapiens) (UniProt O60885). As to the kind of experiment: Binding affinity to human partial length BRD4 bromodomain 2 long isoform (K333 to E460 residues) expressed in bacterial expression system at 1 uM by BROMOscan assay. Summed up:
(§2)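 BROMOscan bromodomain cross-screen run by an outside service, compound at 1 µM against 32 recombinant bromodomains. Binding given as percent of control.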

Assay [5] deals with Fibroblast growth factor receptor 2 (Homo sapiens) (UniProt P21802). The experiment in a line: Inhibition of recombinant human FGFR2 (456 to 770 residues) at 10 uM using poly(Glu, Tyr) 4:1 as substrate measured after 40 mins in presence of [gamma33P]ATP by scintillation counting method.
Assay [6] addresses Serine/threonine-protein kinase SIK1 (Homo sapiens) (UniProt P57059). The experiment in a line: Inhibition of human SIK (1 to 281 residues) using AMARAASAAALARRR as substrate measured after 40 mins in presence of [gamma33P]ATP by scintillation counting method. Put shortly:
as §1

Assay [7] addresses Serine/threonine-protein kinase ULK2 (Homo sapiens) (UniProt Q8IYT8). The experiment in a line: Inhibition of human ULK2 (1 to 306 residues) using casein as substrate measured after 40 mins in presence of [gamma33P]ATP by scintillation counting method.
The target of assay [8] is Tyrosine-protein kinase Fes/Fps (Homo sapiens) (UniProt P07332). The experiment in a line: Inhibition of recombinant human FES (2 to end residues) at 10 uM using poly(Glu, Tyr) 4:1 as substrate measured after 40 mins in presence of [gamma33P]ATP by scintillation counting method.
Assay [9] has as its target Mitogen-activated protein kinase kinase kinase 9 (Homo sapiens) (UniProt P80192). As to the kind of experiment: Inhibition of recombinant human MLK1 (134 to 414 residues) at 10 uM using casein as substrate measured after 40 mins in presence of [gamma33P]ATP by scintillation counting method.
The target in assay [10] is Ribosomal protein S6 kinase alpha-3 (Homo sapiens) (UniProt P51812). The experiment in a line: Inhibition of human Rsk2 (2 to end residues) using KKKNRTLSVA as substrate measured after 40 mins in presence of [gamma33P]ATP by scintillation counting method. Summed up:
as §1

The target of assay [11] is Transcription initiation factor TFIID subunit 1 (Homo sapiens) (UniProt P21675). As to the kind of experiment: Binding affinity to human N-terminal His-tagged TAF1 bromodomain1 assessed as change in melting temperature at 10 uM by SYPRO orange dye-based fluorescence assay. Summed up: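 Thermal shift with His-tagged human bromodomain at 2 μM final in 10 mM HEPES pH 7.5, 500 mM NaCl. Compound at 10 μM final with 0.1% DMSO; SYPRO Orange at 1:1000. Equilibrated 3 min at 25 °C, then heated from 25 to 95 °C at 1 °C/min. Melting temperature shift taken from fluorescence; at least duplicate.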

Assay [12] deals with Nucleosome-remodeling factor subunit BPTF (Homo sapiens, UniProt Q12830). As to the kind of experiment: Binding affinity to human partial length FALZ (S2791 to H2911 residues) expressed in bacterial expression system at 1 uM by BROMOscan assay. Put shortly: as §2
The target of assay [13] is Fibroblast growth factor receptor 1 (Homo sapiens) (UniProt P11362). The experiment in a line: Inhibition of recombinant human FGFR1 (456 to 765 residues) at 10 uM using KKKSPGEYVNIEFG as substrate measured after 40 mins in presence of [gamma33P]ATP by scintillation counting method.
Chain of Fibroblast growth factor receptor 1 (Homo sapiens) (P11362 22-822 limits assumed): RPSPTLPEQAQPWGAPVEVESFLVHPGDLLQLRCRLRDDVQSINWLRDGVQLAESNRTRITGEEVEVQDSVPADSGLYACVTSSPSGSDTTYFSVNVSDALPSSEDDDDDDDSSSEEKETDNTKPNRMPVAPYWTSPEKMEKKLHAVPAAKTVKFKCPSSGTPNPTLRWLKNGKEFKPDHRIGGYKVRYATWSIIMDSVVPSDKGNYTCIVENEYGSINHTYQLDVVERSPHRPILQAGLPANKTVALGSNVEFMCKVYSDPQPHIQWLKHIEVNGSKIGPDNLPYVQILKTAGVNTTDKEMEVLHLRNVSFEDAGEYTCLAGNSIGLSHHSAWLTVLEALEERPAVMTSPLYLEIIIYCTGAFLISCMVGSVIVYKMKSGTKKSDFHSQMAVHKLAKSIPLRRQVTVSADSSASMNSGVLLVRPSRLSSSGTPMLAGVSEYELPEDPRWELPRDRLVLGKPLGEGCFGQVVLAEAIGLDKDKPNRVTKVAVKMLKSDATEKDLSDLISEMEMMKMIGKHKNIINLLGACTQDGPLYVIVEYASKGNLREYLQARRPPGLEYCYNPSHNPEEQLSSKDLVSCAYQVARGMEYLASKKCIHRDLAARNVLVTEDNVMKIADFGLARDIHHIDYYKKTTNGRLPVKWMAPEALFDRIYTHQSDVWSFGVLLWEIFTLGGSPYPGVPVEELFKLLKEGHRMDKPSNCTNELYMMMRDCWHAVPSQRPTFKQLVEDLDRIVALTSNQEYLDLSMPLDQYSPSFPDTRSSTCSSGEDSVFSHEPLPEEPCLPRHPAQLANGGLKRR
Assay [14] concerns the target Cyclin-Y/Cyclin-dependent kinase 16 (Homo sapiens) (UniProt Q00536+Q8ND76). As to the kind of experiment: Inhibition of recombinant full length human CDK16/cyclinY at 10 uM using PKSPKARKKL as substrate measured after 120 mins in presence of [gamma33P]ATP by scintillation counting method. Type of assay: protein-complex assay.
Assay [15] deals with Fibroblast growth factor receptor 1 (Homo sapiens), P11362 [V561M]. The experiment in a line: Inhibition of recombinant human FGFR1 V561M mutant (456 to 765 residues) at 10 uM using GGEEEEYFELVKKKK as substrate measured after 40 mins in presence of [gamma33P]ATP by scintillation counting method.
Chain of Fibroblast growth factor receptor 1 (Homo sapiens), P11362 [V561M] (P11362 whole entry V561M, the tested form may be a part): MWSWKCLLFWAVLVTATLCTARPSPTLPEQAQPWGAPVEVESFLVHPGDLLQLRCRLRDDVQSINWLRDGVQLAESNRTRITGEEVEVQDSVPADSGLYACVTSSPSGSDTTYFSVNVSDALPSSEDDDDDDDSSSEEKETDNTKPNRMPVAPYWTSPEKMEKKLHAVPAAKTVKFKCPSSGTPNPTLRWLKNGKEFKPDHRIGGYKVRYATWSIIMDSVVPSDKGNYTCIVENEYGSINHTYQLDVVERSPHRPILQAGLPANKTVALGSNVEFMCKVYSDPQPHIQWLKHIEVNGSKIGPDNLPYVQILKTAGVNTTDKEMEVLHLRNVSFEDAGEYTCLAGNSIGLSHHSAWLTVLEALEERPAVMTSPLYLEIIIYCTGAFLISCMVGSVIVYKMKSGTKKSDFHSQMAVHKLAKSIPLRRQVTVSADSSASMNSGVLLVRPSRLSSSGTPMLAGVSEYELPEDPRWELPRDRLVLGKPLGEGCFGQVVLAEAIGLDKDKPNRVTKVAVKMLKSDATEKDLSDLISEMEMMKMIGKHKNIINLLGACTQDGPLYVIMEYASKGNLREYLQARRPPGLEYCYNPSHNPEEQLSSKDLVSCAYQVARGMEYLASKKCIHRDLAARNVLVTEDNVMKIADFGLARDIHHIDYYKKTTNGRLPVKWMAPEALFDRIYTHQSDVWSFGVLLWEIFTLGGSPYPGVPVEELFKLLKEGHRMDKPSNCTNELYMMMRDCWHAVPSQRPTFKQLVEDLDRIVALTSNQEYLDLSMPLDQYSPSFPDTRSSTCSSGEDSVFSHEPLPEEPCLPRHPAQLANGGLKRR
Assay [16] addresses CDK12/Cyclin K (Homo sapiens) (UniProt O75909+Q9NYV4). The experiment in a line: Inhibition of recombinant full length human CDK12/cyclinK at 10 uM using RSRSRSRSRSRSRSR as substrate measured after 120 mins in presence of [gamma33P]ATP by scintillation counting method. It is filed as protein-complex assay.
Assay [17] deals with 5'-AMP-activated protein kinase catalytic subunit alpha-1 (Homo sapiens) (UniProt Q13131). As to the kind of experiment: Inhibition of recombinant full-length human AMPKalpha1 at 10 uM using AMARAASAAALARRR as substrate measured after 40 mins in presence of [gamma33P]ATP by scintillation counting method.
Chain of 5'-AMP-activated protein kinase catalytic subunit alpha-1 (Homo sapiens) (Q13131 whole entry, looked up): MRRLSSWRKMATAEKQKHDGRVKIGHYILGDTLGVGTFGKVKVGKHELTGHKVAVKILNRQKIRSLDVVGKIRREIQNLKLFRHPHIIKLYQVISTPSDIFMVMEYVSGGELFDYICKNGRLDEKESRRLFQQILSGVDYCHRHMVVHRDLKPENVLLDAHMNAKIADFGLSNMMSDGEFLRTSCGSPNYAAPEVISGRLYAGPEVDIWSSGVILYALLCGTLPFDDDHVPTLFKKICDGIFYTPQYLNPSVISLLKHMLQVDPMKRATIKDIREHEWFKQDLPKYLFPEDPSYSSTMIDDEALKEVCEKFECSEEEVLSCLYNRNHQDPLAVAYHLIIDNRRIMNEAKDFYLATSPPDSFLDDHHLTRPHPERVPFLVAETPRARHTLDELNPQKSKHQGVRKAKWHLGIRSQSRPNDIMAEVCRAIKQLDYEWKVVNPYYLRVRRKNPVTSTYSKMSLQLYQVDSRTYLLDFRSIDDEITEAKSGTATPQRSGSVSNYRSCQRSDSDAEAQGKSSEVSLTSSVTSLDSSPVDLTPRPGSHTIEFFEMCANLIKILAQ
The target of assay [18] is 5'-AMP-activated protein kinase catalytic subunit alpha-2 (Homo sapiens) (UniProt P54646). As to the kind of experiment: Inhibition of recombinant full-length human AMPKalpha2 at 10 uM using AMARAASAAALARRR as substrate measured after 40 mins in presence of [gamma33P]ATP by scintillation counting method.
Assay [19] concerns the target Serine/threonine-protein kinase Sgk3 (Homo sapiens) (UniProt Q96BR1). As to the kind of experiment: Inhibition of human SGK3 (119 to end residues) using GRPRTSSFAEGKK as substrate measured after 40 mins in presence of [gamma33P]ATP by scintillation counting method. Summed up:
as §1

Assay [20] has as its target E3 ubiquitin-protein ligase TRIM33 (Homo sapiens) (UniProt Q9UPN9). As to the kind of experiment: Binding affinity to human partial length TRIM33 (D882 to A1087 residues) expressed in bacterial expression system at 1 uM by BROMOscan assay. Put shortly: as §2
Assay [21] concerns the target Serine/threonine-protein kinase Chk2 (Homo sapiens) (UniProt O96017). As to the kind of experiment: Inhibition of recombinant human CHK2 (5 to end residues) at 10 uM using KKKVSRSGLYRSPSMPENLNRPR as substrate measured after 40 mins in presence of [gamma33P]ATP by scintillation counting method.
In assay [22] the target is cAMP-dependent protein kinase catalytic subunit alpha (Homo sapiens) (UniProt P17612). The experiment in a line: Inhibition of recombinant full-length human PKA at 10 uM using Kemptide as substrate measured after 40 mins in presence of [gamma33P]ATP by scintillation counting method.

Activity calls are given as the source filed them. The calls are words filed in the database; no cut-off is given here.

Chain of Mitogen-activated protein kinase kinase kinase 9 (Homo sapiens) (P80192 whole entry, looked up, the tested form may be a part): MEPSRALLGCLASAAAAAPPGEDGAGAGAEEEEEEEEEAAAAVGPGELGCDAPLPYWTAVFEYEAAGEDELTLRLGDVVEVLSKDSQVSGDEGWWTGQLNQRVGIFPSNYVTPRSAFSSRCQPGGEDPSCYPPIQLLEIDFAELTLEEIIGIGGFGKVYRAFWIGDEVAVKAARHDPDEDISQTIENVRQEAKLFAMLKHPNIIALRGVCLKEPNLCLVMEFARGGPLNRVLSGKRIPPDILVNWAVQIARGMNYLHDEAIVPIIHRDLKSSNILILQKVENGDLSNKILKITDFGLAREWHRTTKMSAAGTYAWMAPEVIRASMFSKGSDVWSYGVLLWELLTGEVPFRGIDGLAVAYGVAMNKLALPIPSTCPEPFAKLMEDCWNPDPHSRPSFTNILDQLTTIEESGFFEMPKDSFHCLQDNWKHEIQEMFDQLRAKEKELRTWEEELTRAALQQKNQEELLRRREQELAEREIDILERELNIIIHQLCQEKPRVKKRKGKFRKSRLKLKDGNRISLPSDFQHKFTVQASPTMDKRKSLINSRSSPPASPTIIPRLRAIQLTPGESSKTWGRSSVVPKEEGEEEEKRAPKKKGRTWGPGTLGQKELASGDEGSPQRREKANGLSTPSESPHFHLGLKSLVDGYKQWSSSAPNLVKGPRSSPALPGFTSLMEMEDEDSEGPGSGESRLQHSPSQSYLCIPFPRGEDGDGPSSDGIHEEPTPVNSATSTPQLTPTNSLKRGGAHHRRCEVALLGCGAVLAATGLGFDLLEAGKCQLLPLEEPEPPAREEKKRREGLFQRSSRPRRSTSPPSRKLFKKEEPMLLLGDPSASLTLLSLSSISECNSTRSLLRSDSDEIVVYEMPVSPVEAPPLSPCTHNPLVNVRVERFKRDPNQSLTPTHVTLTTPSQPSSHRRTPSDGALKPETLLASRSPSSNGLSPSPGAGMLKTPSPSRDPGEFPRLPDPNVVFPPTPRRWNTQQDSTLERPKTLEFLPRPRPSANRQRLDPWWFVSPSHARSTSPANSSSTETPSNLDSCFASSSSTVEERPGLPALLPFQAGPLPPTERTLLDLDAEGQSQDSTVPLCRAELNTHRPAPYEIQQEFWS
Chain of Ribosomal protein S6 kinase alpha-3 (Homo sapiens) (P51812 whole entry): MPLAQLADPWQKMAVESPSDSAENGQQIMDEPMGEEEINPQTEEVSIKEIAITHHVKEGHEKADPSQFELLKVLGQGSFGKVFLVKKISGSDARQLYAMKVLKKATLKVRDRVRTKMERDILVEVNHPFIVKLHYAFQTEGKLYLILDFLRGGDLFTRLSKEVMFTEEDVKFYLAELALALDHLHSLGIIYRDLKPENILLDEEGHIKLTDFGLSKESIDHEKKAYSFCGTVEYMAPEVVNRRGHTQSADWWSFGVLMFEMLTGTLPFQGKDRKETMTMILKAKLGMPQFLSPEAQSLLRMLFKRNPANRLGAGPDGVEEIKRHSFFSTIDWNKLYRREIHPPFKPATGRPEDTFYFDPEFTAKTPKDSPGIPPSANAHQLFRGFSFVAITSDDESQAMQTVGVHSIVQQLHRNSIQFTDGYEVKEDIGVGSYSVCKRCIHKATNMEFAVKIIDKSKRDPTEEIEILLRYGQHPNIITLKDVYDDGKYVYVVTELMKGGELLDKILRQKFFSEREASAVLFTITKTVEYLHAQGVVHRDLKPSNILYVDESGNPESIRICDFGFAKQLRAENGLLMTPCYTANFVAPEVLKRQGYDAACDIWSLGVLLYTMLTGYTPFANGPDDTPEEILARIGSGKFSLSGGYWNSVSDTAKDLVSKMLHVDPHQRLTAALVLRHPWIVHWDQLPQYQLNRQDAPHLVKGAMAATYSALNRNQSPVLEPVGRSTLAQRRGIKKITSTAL
Chain of Serine/threonine-protein kinase Chk2 (Homo sapiens) (O96017 whole entry): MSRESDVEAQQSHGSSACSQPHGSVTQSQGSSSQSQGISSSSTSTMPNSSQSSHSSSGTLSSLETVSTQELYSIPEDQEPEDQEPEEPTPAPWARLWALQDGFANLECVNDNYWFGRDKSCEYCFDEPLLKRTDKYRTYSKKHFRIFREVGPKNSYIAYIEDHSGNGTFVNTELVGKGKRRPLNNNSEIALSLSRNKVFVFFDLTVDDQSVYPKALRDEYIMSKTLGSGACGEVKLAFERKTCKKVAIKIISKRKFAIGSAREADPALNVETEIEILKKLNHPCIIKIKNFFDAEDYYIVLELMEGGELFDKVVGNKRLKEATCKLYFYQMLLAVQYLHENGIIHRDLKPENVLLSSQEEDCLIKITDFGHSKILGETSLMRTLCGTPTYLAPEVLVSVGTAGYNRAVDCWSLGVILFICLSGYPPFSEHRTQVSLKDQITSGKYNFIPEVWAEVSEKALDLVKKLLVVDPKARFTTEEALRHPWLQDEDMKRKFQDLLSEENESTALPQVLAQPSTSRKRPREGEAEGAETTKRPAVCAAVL

The term ΔTm denotes the shift of the melting midpoint relative to a reference. `CN1C[C@H](Nc2nc3cc[nH]c3c(=O)n2C)C[C@H](c2ccc3c(c2)OCCO3)C1`: the inhibition result in [1], in assay [2], in assay [3], in [5], in assay [6] and in [7] was “inactive” each time. The inhibition result in [8], in [9], in assay [10], in assay [13], in assay [14] and in [15] was “inactive” each time. For the same compound, the inhibition entry in assay [16], in assay [17], in [18], in [19], in [21] and in [22] was “inactive” throughout. Further, the result in [4] and in assay [20] was inactive. The thermal shift (ΔTm) in assay [11] came out at 0.2 °C. Moreover, the result in [12] was Active.

The values are drawn from ChEMBL document CHEMBL4350961, “Discovery of Pyrrolo[3,2- d]pyrimidin-4-one Derivatives as a New Class of Potent and Cell-Active Inhibitors of P300/CBP-Associated Factor Bromodomain” (J Med Chem, 2019).
